From PubChem BioAssay come the findings set out here.

Activity calls are given as the source filed them.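 The calls were made as follows, unless noted: active = viability at or under a set limit in both replicates, limit being median viability minus 3 SD (cut at about 48% in these data, passing the limit was not always enough); inconclusive = at or under the limit in just one replicate; inactive = at or above the limit in both replicates.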

Assay [1] can be described thus: Her2 expression decrease, cell viability multiplex – SKBR3 breast tumor cells, AlphaScreen, ATP viability, primary screen (AID 461;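 active = Her2 level under about 52% in both replicate screens, with viability over 70% of control, limit read from the data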;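 as to Her2 level: lower value means less Her2 protein in the cells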;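 as to viability: percent of carrier control wells set as 100% viability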). The following applies: SKBR3 Her2 protein level, 18-24 h, measured here: SKBR3 viability, ATP luminescence, at 10 µM.
For assay [2], the target named is Receptor tyrosine-protein kinase erbB-2 (Homo sapiens) (UniProt P04626). Described as above. The conditions noted are these: 18-24 h, at 10 µM, stronger effect = lower value.
Chain of Receptor tyrosine-protein kinase erbB-2 (Homo sapiens) (P04626 whole entry, looked up): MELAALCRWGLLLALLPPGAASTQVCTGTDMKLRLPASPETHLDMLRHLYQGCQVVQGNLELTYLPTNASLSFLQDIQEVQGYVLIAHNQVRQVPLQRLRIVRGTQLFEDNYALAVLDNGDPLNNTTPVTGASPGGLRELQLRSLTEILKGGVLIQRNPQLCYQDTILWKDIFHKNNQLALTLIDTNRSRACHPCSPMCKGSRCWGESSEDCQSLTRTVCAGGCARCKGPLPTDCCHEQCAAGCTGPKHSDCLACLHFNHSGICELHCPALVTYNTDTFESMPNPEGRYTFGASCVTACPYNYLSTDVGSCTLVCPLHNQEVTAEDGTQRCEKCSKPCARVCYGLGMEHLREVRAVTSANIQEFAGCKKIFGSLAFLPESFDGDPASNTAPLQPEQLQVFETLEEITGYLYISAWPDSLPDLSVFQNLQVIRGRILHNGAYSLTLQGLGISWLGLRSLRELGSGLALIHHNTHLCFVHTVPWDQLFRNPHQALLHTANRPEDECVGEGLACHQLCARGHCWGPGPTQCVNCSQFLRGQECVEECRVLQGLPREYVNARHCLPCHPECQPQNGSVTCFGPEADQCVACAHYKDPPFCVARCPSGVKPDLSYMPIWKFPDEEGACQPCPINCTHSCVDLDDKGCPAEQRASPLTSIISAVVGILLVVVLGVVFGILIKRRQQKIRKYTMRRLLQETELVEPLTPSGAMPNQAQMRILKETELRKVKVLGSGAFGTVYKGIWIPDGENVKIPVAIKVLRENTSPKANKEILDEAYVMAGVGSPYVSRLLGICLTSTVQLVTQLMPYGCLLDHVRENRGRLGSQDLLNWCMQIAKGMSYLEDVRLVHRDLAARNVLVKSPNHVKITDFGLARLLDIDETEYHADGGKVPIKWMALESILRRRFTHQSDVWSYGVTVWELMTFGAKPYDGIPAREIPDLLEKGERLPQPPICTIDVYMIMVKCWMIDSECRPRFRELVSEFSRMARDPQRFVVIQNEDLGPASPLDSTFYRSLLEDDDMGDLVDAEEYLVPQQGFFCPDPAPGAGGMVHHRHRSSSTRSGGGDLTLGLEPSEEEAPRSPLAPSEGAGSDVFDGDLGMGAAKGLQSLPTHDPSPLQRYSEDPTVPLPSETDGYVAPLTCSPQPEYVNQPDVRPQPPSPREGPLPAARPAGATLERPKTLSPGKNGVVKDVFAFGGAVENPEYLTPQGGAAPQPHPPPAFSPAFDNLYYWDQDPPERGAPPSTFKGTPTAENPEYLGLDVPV
The nature of assay [3]: reduced viability of SK-BR-3 breast cancer cells – cell-based, 24 h, human, pilot screen (AID 572;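 active = viability at or below 10% of carrier control in both of two separate runs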;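 also: compound exposure lasted between 18 and 24 h rather than exactly 24 h; 100% = carrier-treated control wells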). The conditions noted are these: SK-BR-3 viability, CellTiter-Glo luminescence, at 10 µM, stronger effect = lower value. (In general: Cellular ATP, detected with luciferase, serves as a proxy for viable cell number.)
Assay [4] is described as follows: HUVEC growth inhibition – cell-based, human, primary screen (AID 575;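 active = viability at or below 30% in both replicate assays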;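 also: 100% = median of untreated cell wells with 0.1% DMSO on each plate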). The following applies: HUVEC proliferation, CellTiter-Glo luminescence, 72 h; at 10 µM; stronger effect = lower value. In short, it runs like this:
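System – primary HUVEC, no more than 12 passages · Medium – Low-serum (2% FBS) EBM, supplemented · Times – 72 h exposure, 37 °C, 5% CO2, 30 min RT equilibration · Measured by – luminescent ATP assay · Read-out – % viability relative to median vehicle-well signal on each plate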

The nature of assay [5]: H69AR cell proliferation blockers – human, duplicate replicates, primary screen (AID 580).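 Also: 100% = mean luminescence of untreated wells and 0% = no signal.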 The following applies: H69AR lung tumor cells viability, ATP luminescence, 72 h; at 10 µM; stronger effect = lower value.
Assay [6] can be described thus: MRP1 drug-resistance reversers in H69AR cells – cell-based, doxorubicin co-treatment, pilot screen (AID 601;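 active = viability loss from added drug above about 55%, and viability with drug at most 40%, in both replicates, limit read from the data, passing the limit was not always enough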). The conditions noted are these: CellTiter-Glo, 72 h, at 10 µM; for differential viability (reversal): stronger effect = higher value.
The nature of assay [7]: yeast transport mutant growth inhibition pilot in 384-well plates, post-Golgi transport modulator project (AID 636; in the data active = inhibition above about 31%). The conditions noted are these: absorbance 615 nm, about 18 h, stronger effect = higher value.
A short description of assay [8]: growth suppression of yeast trafficking mutant, preliminary HTS, modulators of trafficking downstream of Golgi apparatus project, 1536-format plate, OD 615 nm (AID 637; in the data active = inhibition above about 30%). The conditions noted are these: yeast transport mutant growth, absorbance 615 nm, 18 h; stronger effect = higher value.
Setting [9] is: H69AR cells + 2 uM doxorubicin, measured here: viability with 2 uM doxorubicin, stronger effect = lower value.
Setting [10] is: H69AR cells, compound alone cytotoxicity.

In general, viability refers to a read-out of living cells in per cent, often relative to untreated cells. As a reminder, the inhibition is the change of the read-out against control, counted positive when it falls. With `Cc1c(C(=O)OCC(C)(C)CN(C)C)oc2ccccc12`, the viability was 122% in assay [1]; 122% (inactive) in assay [3]; 101% (inactive) in assay [4]; 92.4% (inactive) in assay [5]; 84.3% in assay [6] (setting [9]); 92.4% in assay [6] (setting [10]). Moreover, in assay [2], the Her2 level is 95% (inactive). For the same molecule, the differential viability (reversal) in assay [6] (H69AR cells + 2 uM doxorubicin) is 8.07% (inactive). For the same molecule, the results for the inhibition in assay [7] and in assay [8] were -6.8% (inactive) and -4.6% (inactive), respectively.
On to `Brc1ccc(-c2csc(/N=C/N3CCOCC3)n2)cc1`, for which the viability was 113% in assay [1]; 113% (inactive) in assay [3]; 85% (inactive) in assay [4]; 97.6% (inactive) in assay [5]; 92.5% in assay [6] (setting [9]); 97.6% in assay [6] (setting [10]). In assay [2], the Her2 level was 100% (inactive). The differential viability (reversal) in assay [6] (H69AR cells + 2 uM doxorubicin) is 5.1% (inactive). Further, the inhibition was -4.4% (inactive) in assay [7] and -7.1% (inactive) in assay [8].
Turning to `COc1ccc(NC(C)=O)cc1NC(=O)CN1CCN(c2ccccn2)CC1`, the viability in assay [1] is 96%; in assay [3], 96% (inactive); in assay [4], 96% (inactive); in assay [5], 85.6% (inactive); in assay [6] (setting [9]), 79.8%; in assay [6] (setting [10]) it was 85.6%. In assay [2], the Her2 level is 116% (inactive). Besides, the differential viability (reversal) in assay [6] (H69AR cells + 2 uM doxorubicin) is 5.82% (inactive). In addition, the inhibition in assay [7] is -1.87% (inactive); in assay [8], -7.9% (inactive).
On to `Cc1nnc(SCC(=O)N2CCC(C(=O)Nc3nccs3)CC2)n1Cc1ccccc1`, for which the viability is 91.5% in assay [1]; 91.5% (inactive) in assay [3]; 96.2% (inactive) in assay [4]; 91.5% (inactive) in assay [5]; 86.1% in assay [6] (setting [9]); 91.5% in assay [6] (setting [10]). For the same molecule, in assay [2], the Her2 level was 80% (inactive). Moreover, the differential viability (reversal) in assay [6] (H69AR cells + 2 uM doxorubicin) was 5.37% (inactive). Besides, the inhibition in assay [7] was -3.87% (inactive); in assay [8] it was 0.33% (inactive).
On to `Cc1ccc(NC(=O)CSc2nnc(-c3cnccn3)n2Cc2ccco2)cc1C`, for which the viability in assay [1] is 80.5%; in assay [3] it was 80.5% (inactive); in assay [4], 80.6% (inactive); in assay [5], 104% (inactive); in assay [6] (setting [9]), 97.5%; in assay [6] (setting [10]) it was 104%. In addition, the Her2 level in assay [2] was 93% (inactive). Besides, the differential viability (reversal) in assay [6] (H69AR cells + 2 uM doxorubicin) was 6.65% (inactive). Moreover, the inhibition in assay [7] was -1.82% (inactive); in assay [8] it was -7.67% (inactive).
Consider `CCCS(=O)(=O)Nc1c(C(=O)O)[nH]c2ccccc12`, for which the viability in assay [1] is 94.5%; in assay [3] it was 94.5% (inactive); in assay [4] it was 83.9% (inactive); in assay [5] it was 94.5% (inactive); in assay [6] (setting [9]), 106%; in assay [6] (setting [10]) it was 94.5%. For the same molecule, the Her2 level in assay [2] was 93% (inactive). Moreover, the differential viability (reversal) in assay [6] (H69AR cells + 2 uM doxorubicin) is -11.1% (inactive). The inhibition in assay [7] is -5.13% (inactive); in assay [8] it was -12.8% (inactive).
As to `Cc1nn(-c2ccc(F)cc2)c2nc(N)c(C#N)c(-c3cccs3)c12`, the viability in assay [1] was 80.5%; in assay [3], 80.5% (inactive); in assay [4], 85.4% (inactive); in assay [5], 86.2% (inactive); in assay [6] (setting [9]) it was 81.3%; in assay [6] (setting [10]), 86.2%. Besides, the Her2 level in assay [2] is 75.5% (inactive). For the same molecule, the differential viability (reversal) in assay [6] (H69AR cells + 2 uM doxorubicin) was 4.98% (inactive). The values for the inhibition in assay [7] and in assay [8] were -0.79% (inactive) and 3.44% (inactive), respectively.
Take `O=C(C1CCC1)N1CCc2cc(S(=O)(=O)N3CCc4ccccc4C3)ccc21`: the viability is 88% in assay [1]; 88% (inactive) in assay [3]; 72.1% (inactive) in assay [4]; 89% (inactive) in assay [5]; 94% in assay [6] (setting [9]); 89% in assay [6] (setting [10]). For the same molecule, in assay [2], the Her2 level was 97% (inactive). Further, in assay [6] (H69AR cells + 2 uM doxorubicin), the differential viability (reversal) was -5.04% (inactive). Moreover, the inhibition in assay [7] is -5.47% (inactive); in assay [8], -7.54% (inactive).
As to `O=C(C1CC1)N(Cc1ccco1)c1nc(-c2ccccc2)cs1`, the viability was 96.5% in assay [1]; 96.5% (inactive) in assay [3]; 81.4% (inactive) in assay [4]; 86.4% (inactive) in assay [5]; 84.7% in assay [6] (setting [9]); 86.4% in assay [6] (setting [10]). Also, in assay [2], the Her2 level is 108% (inactive). Moreover, the differential viability (reversal) in assay [6] (H69AR cells + 2 uM doxorubicin) is 1.75% (inactive). Moreover, the inhibition was -5.6% (inactive) in assay [7] and -8.36% (inactive) in assay [8].
Regarding `CC1CCN(S(=O)(=O)c2ccc(NC(=O)CSc3nnnn3C)cc2)CC1`, the viability is 94.5% in assay [1]; 94.5% (inactive) in assay [3]; 76.3% (inactive) in assay [4]; 101% (inactive) in assay [5]; 78.7% in assay [6] (setting [9]); 101% in assay [6] (setting [10]). In assay [2], the Her2 level was 103% (inactive). The differential viability (reversal) in assay [6] (H69AR cells + 2 uM doxorubicin) is 22% (inactive). The inhibition in assay [7] was -5.92% (inactive); in assay [8] it was -3.49% (inactive).
Turning to `C=CCSc1ncccc1C(=O)O`, the viability is 89.5% in assay [1]; 89.5% (inactive) in assay [3]; 98.4% (inactive) in assay [4]; 97.1% (inactive) in assay [5]; 88.3% in assay [6] (setting [9]); 97.1% in assay [6] (setting [10]). In addition, the Her2 level in assay [2] is 104% (inactive). Also, the differential viability (reversal) in assay [6] (H69AR cells + 2 uM doxorubicin) was 8.72% (inactive). Further, the inhibition in assay [7] was -1.32% (inactive); in assay [8] it was -7.42% (inactive).
On to `CCOC(=O)C1=C(c2ccccc2)Nc2nc(C)nn2C1c1cccc(OC)c1OC` (stereo not given), for which the viability is 111% in assay [1]; 111% (inactive) in assay [3]; 90.6% (inactive) in assay [4]; 90.2% (inactive) in assay [5]; 53.4% in assay [6] (setting [9]); 90.2% in assay [6] (setting [10]). In assay [2], the Her2 level is 130% (inactive). Further, in assay [6] (H69AR cells + 2 uM doxorubicin), the differential viability (reversal) is 36.8% (inactive). The inhibition in assay [7] was -2.24% (inactive); in assay [8], -0.66% (inactive).
Regarding `CCC(=O)c1ccc(OC(=O)c2ccc(Br)o2)cc1`, the viability in assay [1] is 102%; in assay [3], 102% (inactive); in assay [4], 98% (inactive); in assay [5], 108% (inactive); in assay [6] (setting [9]) it was 99.9%; in assay [6] (setting [10]), 108%. The Her2 level in assay [2] is 78.5% (inactive). Besides, in assay [6] (H69AR cells + 2 uM doxorubicin), the differential viability (reversal) is 8.45% (inactive). In addition, the figures for the inhibition in assay [7] and in assay [8] were -4.67% (inactive) and 8.2% (inactive), respectively.
Consider `COc1ccccc1C1CC(c2ccc(C)cc2)Nc2ncnn21` (stereo not given), for which the viability is 107% in assay [1]; 107% (inactive) in assay [3]; 108% (inactive) in assay [4]; 102% (inactive) in assay [5]; 118% in assay [6] (setting [9]); 102% in assay [6] (setting [10]). For the same molecule, the Her2 level in assay [2] is 116% (inactive). Besides, the differential viability (reversal) in assay [6] (H69AR cells + 2 uM doxorubicin) was -16% (inactive). In addition, the inhibition in assay [7] is 4.67% (inactive); in assay [8], -3.17% (inactive).
Regarding `O=C(Cn1nnc(-c2ccncc2)n1)Nc1ccc2c(c1)CCC2`, the viability is 112% in assay [1]; 112% (inactive) in assay [3]; 107% (inactive) in assay [4]; 110% (inactive) in assay [5]; 96.4% in assay [6] (setting [9]); 110% in assay [6] (setting [10]). Besides, the Her2 level in assay [2] was 93.5% (inactive). The differential viability (reversal) in assay [6] (H69AR cells + 2 uM doxorubicin) is 13.3% (inactive). For the same molecule, the inhibition in assay [7] was -6.45% (inactive); in assay [8] it was 2.38% (inactive).
Regarding `CC(C)OC(=O)CSc1nnc(Cc2ccccc2)n1Cc1ccco1`, the viability in assay [1] is 92.5%; in assay [3], 92.5% (inactive); in assay [4] it was 84.7% (inactive); in assay [5], 92.4% (inactive); in assay [6] (setting [9]) it was 86.3%; in assay [6] (setting [10]), 92.4%. In addition, the Her2 level in assay [2] was 91.5% (inactive). In assay [6] (H69AR cells + 2 uM doxorubicin), the differential viability (reversal) is 6.06% (inactive). Further, the inhibition was -4.27% (inactive) in assay [7] and 14.1% (inactive) in assay [8].
